Series [1] is classed as physicochemical. The conditions noted are these: excess of butylamine; for fold increased half-life / diminished rate compared to salicylaldehyde: vs salicylaldehyde.
Series [2] in a line: ionization constants. The format is physicochemical.
Series [3] concerns the target prohibitin-2 (PHB2) (Homo sapiens, UniProt Q99623). Kind of series: TMT18plex lysine ligandability profiling, PHB2. It counts as binding. The settings on record: 100 μM, 8 h, breast cancer cells. Put shortly:
(§1)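 Live MDA-MB-231 or MDA-MB-436 breast cancer cells were exposed to the test compound (100 µM, 8 h) or DMSO vehicle. Lysates (soluble and insoluble fractions) were chased with a desthiobiotin-tagged lysine-specific STP ester probe, trypsin-digested, streptavidin-enriched and quantified by TMTpro-18plex. Lysines had to be quantified in all biological triplicates and TMT channels. A lysine counted as liganded at ≥60% loss of probe enrichment relative to DMSO.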

Series [4] concerns the target stathmin (STMN1) (Homo sapiens, UniProt P16949). Kind of series: TMT18plex lysine ligandability profiling, STMN1. The conditions noted are these: 100 μM, 8 h, breast cancer cells. The format is binding. The method in brief:
as §1

Series [5] addresses OCIAD2 (Homo sapiens, UniProt Q56VL3). Put plainly: TMT18plex lysine ligandability profiling, OCIAD2. The settings on record: 100 μM, 8 h. It counts as binding. The method in brief:
as §1

The target of series [6] is mitochondrial citrate synthase (CS) (Homo sapiens, UniProt O75390). Kind of series: TMT18plex lysine ligandability profiling, CS. The format is binding. The conditions noted are these: MDA-MB-231 cells. The method in brief:
as §1

For series [7] the following is noted: phenolic core of ubiquinol; cited from earlier work.
In series [8] the target is transthyretin (TTR) (Homo sapiens, UniProt P02766). Put plainly: TMT18plex lysine ligandability profiling, TTR. The format is binding. The settings on record: liganded = ≥60% reduction in probe enrichment; single meroterpenoid. Put shortly:
as §1

Series [9] has as its target T1, ABHD12 (Homo sapiens, UniProt Q8N2K0).
T1 sequence (Q8N2K0 1-398): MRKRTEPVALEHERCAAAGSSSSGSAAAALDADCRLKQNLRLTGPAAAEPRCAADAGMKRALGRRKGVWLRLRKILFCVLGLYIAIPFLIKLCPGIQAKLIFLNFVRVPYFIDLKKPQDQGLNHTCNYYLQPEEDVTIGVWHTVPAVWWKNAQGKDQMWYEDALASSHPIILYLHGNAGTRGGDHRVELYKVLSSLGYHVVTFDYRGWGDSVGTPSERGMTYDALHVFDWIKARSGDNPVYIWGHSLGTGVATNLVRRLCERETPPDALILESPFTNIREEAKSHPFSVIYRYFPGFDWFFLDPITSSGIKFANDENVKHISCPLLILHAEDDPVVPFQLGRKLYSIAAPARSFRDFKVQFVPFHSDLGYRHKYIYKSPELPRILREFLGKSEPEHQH
Kind of series: TMT18plex lysine ligandability profiling, ABHD12. The conditions noted are these: both MDA-MB-231 and MDA-MB-436 cell lines. It counts as binding. Put shortly:
as §1

The target in series [10] is T2, WT-ABHD12 (Homo sapiens, UniProt Q8N2K0).
T2 sequence (Q8N2K0 1-398): T1 sequence (Q8N2K0 1-398)
Put plainly: LC/MS-based LPS hydrolysis assay, WT-ABHD12 in HEK293T cell lysates. It counts as biochemical. The method in brief:
(§2)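 Recombinant ABHD12 (WT, S246A and K373 mutants) was expressed in HEK293T cells and used as cell lysate. Lysate was preincubated with the test compound (single-point 100 µM, or a dose series; 1 h, 37 °C), then given 17:1 LPS substrate (100 µM, 20 min, 37 °C).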

The target in series [11] is K373R-ABHD12 (Homo sapiens, UniProt Q8N2K0, K373R). Kind of series: LC/MS-based LPS hydrolysis assay, K373R-ABHD12 in HEK293T cell lysates. The format is biochemical. The method in brief:
as §2

Series [12] addresses T1, ABHD12. Put plainly: immunoblot analysis of high-molecular-weight ABHD12 aggregates. The conditions noted are these: recombinant ABHD12, immunoblot. The method in brief:
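Flag-tagged WT and K373R ABHD12 expressed recombinantly in HEK293T cells; lysates treated with increasing test compound, then labeled with TAMRA-FP. Read-out by in-gel fluorescence plus Western blot, tracking monomeric and high-molecular-weight ABHD12 bands.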

The subject of series [13] is MDA-MB-231 cells. Kind of series: untargeted lipidomics profiling of treated cells. The format is cell-based, human. The settings on record: 100 μM, 8 h.
The target in series [14] is WT-IDH2 (Homo sapiens, UniProt P48735). Put plainly: oxidative IDH2 activity. It counts as biochemical. Put shortly: (§3)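 HEK293T lysates expressed recombinant IDH2: WT, K299 mutants, K413R, or double K299R/K413R. Lysate was preincubated with the test compound (single-point 100 µM, or a dose series; 1 h, 37 °C). α-KG production from D-(+)-threo-isocitrate (1.3 mM, 1 h, 25 °C) was measured.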

Series [15] concerns the target K299R-IDH2 (Homo sapiens, UniProt P48735, K299R). Kind of series: oxidative IDH2 activity, K299R-IDH2 in HEK293T cell lysates. The format is biochemical. Put shortly:
as §3

In series [16] the target is K413R-IDH2 (Homo sapiens, UniProt P48735, K413R). Put plainly: oxidative IDH2 activity, K413R-IDH2 in HEK293T cell lysates. It counts as biochemical. The method in brief: as §3
Series [17] addresses K299R/K413R-IDH2 (Homo sapiens, UniProt P48735, K299R/K413R). Put plainly: oxidative IDH2 activity, K299R/K413R-IDH2 in HEK293T cell lysates. It counts as biochemical.
Series [18] has as its target R140Q-IDH2 (Homo sapiens, UniProt P48735, R140Q). Put plainly: reductive activity. It counts as biochemical. Put shortly: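 Lysates of HEK293T cells expressed recombinant R140Q-IDH2, alone or with K299R or K299R/K413R added. Lysate was preincubated with the test compound (single-point 100 µM, or a dose series; 2 h, 20 °C). 2-HG production from α-KG substrate (0.6 mM, 1 h, 25 °C) was measured.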

In series [19] the target is IDH2 (Homo sapiens, UniProt P48735). Put plainly: immunoblotting analysis of IDH2 homodimerization. The method in brief:
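Flag-tagged WT- and R140Q-IDH2, with K299 and K413 mutants, were recombinantly expressed in HEK293T cells. Lysates were treated with the test compound, and IDH2 homodimer formation was read by immunoblot.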
(Immunoblotting shows a protein as a band on a membrane.)

Series [20] addresses WT-PFKM (Homo sapiens, UniProt P08237). Kind of series: F6P phosphorylation assay, WT-PFKM in HEK293T cell lysates. It counts as biochemical. The method in brief: (§4)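 Epitope-tagged WT-PFKM or K678R-PFKM was recombinantly expressed in HEK293T cells and used as lysate. Lysate was preincubated with the test compound (single-point 100 µM, or a dose series; 2 h, 37 °C).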
Series [21] addresses K678R-PFKM (Homo sapiens, UniProt P08237, K678R). Kind of series: F6P phosphorylation assay, K678R-PFKM in HEK293T cell lysates. The format is biochemical. Put shortly: as §4
Series [22] has as its system MDA-MB-231 cells. Put plainly: in-gel fluorescence profiling of clickable probes. It counts as cell-based, human. The settings on record: in MDA-MB-231 cells.
The target of series [23] is annexin A4 (ANXA4) (Homo sapiens, UniProt P09525). Kind of series: TMT18plex lysine ligandability profiling, ANXA4. It counts as binding. The conditions noted are these: liganded = ≥60% reduction in probe enrichment; single meroterpenoid. The method in brief: as §1

The source of these data is paper PMC11000255 (Journal of the American Chemical Society, 2024).

A value given as a limit tells only on which side of the number the result lay.

As a reminder, the pKa is the pH at which an ionisable group is half protonated. A lower pKa goes with a group that gives up its proton readily. The IC50 is the concentration at which inhibition is half-maximal. A high value points to weaker potency in that assay.

Chain of K299R/K413R-IDH2 (P48735 40-452 K299R/K413R): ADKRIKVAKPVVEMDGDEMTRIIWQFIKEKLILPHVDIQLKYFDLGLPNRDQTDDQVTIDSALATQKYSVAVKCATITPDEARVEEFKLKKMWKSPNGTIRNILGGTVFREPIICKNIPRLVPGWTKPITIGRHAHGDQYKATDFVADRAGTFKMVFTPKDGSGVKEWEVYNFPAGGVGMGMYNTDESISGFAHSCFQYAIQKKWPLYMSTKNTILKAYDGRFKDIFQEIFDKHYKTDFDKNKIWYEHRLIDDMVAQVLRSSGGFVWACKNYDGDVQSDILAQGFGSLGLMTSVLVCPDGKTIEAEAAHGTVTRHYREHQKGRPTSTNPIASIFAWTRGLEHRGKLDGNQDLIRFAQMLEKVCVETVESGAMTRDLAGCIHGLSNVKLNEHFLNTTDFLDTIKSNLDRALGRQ
Chain of R140Q-IDH2 (P48735 40-452 R140Q): as the sequence (P48735 40-452 K299R/K413R) above, with R101Q, R260K, R374K counted along it
Chain of prohibitin-2 (PHB2) (Q99623 whole entry): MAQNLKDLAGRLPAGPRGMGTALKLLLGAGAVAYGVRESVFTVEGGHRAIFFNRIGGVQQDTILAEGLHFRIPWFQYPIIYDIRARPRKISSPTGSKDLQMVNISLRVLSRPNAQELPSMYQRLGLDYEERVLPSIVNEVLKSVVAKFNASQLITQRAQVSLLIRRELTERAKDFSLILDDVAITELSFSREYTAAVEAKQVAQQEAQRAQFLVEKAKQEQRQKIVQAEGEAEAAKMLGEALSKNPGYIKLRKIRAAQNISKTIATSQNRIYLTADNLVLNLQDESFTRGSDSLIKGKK
Chain of stathmin (STMN1) (P16949 whole entry): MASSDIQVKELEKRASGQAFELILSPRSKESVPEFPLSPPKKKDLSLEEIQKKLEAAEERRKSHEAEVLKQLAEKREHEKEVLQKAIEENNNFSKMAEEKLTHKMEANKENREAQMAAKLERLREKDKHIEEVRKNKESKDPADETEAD
Chain of WT-PFKM (P08237 whole entry): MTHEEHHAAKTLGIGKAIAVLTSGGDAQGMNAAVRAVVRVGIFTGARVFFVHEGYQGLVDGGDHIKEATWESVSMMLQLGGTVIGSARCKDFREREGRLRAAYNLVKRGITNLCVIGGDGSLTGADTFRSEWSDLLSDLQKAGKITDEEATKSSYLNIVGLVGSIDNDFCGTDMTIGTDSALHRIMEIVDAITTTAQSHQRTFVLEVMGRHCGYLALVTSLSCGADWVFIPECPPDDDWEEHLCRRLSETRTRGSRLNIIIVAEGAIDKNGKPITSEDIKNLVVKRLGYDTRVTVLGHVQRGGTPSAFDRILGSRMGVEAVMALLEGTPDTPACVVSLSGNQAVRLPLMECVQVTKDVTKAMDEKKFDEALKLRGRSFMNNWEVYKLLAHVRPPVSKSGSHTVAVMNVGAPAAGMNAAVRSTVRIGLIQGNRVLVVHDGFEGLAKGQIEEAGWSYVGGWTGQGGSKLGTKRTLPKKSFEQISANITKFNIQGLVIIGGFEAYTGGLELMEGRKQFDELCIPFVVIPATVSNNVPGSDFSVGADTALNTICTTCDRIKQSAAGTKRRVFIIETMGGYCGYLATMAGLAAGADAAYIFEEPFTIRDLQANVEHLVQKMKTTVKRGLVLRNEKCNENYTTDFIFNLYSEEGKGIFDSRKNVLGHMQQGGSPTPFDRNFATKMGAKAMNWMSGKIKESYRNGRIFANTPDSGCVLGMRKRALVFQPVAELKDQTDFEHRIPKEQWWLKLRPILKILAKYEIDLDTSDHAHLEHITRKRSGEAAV
Chain of WT-IDH2 (P48735 40-452): as the sequence (P48735 40-452 K299R/K413R) above, with R260K, R374K counted along it
Chain of OCIAD2 (Q56VL3 whole entry): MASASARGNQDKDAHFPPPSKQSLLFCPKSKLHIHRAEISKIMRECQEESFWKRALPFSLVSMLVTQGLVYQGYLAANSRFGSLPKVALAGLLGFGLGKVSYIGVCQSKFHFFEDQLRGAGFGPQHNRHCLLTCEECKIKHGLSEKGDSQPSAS
Chain of annexin A4 (ANXA4) (P09525 whole entry): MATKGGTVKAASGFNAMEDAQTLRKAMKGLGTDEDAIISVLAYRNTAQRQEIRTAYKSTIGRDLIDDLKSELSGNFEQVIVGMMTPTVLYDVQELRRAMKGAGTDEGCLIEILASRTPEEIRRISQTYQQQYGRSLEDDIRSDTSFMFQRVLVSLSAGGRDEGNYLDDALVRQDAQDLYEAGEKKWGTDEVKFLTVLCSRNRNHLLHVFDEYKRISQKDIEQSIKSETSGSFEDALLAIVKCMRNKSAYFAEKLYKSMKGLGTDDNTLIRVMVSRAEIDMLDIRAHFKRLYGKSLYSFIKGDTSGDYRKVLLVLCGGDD
Chain of mitochondrial citrate synthase (CS) (O75390 28-466): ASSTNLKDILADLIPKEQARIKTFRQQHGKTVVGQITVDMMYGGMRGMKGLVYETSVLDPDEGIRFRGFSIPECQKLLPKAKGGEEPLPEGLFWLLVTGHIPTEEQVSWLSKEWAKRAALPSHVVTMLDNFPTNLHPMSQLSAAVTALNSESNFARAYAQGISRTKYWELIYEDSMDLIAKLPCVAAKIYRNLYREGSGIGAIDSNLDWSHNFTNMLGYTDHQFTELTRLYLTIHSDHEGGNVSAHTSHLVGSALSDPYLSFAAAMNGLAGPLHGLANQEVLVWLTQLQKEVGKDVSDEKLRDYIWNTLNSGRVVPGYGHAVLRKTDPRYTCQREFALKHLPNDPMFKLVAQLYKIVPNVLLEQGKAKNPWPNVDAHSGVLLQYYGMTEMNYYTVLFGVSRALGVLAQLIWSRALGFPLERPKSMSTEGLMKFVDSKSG
Chain of K373R-ABHD12 (Q8N2K0 whole entry K373R): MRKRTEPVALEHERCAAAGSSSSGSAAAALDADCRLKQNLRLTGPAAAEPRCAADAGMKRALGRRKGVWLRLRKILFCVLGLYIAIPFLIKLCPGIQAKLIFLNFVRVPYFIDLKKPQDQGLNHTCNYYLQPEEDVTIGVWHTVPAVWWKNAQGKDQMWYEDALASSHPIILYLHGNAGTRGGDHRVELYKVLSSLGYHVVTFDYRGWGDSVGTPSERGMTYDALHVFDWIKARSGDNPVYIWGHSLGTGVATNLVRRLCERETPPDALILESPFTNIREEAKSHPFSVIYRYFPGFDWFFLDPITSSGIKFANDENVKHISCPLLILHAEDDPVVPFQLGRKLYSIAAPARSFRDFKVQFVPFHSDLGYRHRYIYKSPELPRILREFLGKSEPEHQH
Chain of K299R-IDH2 (P48735 40-452 K299R): as the sequence (P48735 40-452 K299R/K413R) above, with R374K counted along it
Chain of K678R-PFKM (P08237 whole entry K678R): as the sequence (P08237 whole entry) above, with K678R counted along it
Chain of K413R-IDH2 (P48735 40-452 K413R): as the sequence (P48735 40-452 K299R/K413R) above, with R260K counted along it
Chain of IDH2 (P48735 40-452): as the sequence (P48735 40-452 K299R/K413R) above, with R260K, R374K counted along it

Take `O=Cc1ccccc1` [benzaldehyde]: the “fold increased half-life / diminished rate compared to salicylaldehyde” value in series [1] amounted to 10 fold.
Take `Cc1c(O)c(C=O)c(O)c(C(=O)CC(C)C)c1O` [grandinol]: the pKa in series [2] worked out at 10.9. In series [1] (vs jensenone), the “fold diminished rate compared to jensenone” value is reported as 30 fold.
As to (+)-euglobal-G2, in series [3], the “ligandability of K24 in PHB2” value worked out at 26%. For the same compound, in series [4], the “ligandability of K128 in STMN1” value was 67%. For the same compound, the “ligandability of K99 in OCIAD2” value in series [5] (MDA-MB-231 cells) is given as 92%; in [5] (MDA-MB-436 cells) it was 49%.
For `CC(C)CC(=O)c1c(O)c(C=O)c2c(c1O)CC[C@@]1(CC[C@H]3C[C@@H]1C3(C)C)O2` [(−)-euglobal-G3], the “engagement of K76 in CS” value in series [6] is on record as “exclusively targeted”.
Regarding `COc1c(O)c(C)c(C/C=C(\C)CC/C=C(\C)CC/C=C(\C)CC/C=C(\C)CC/C=C(\C)CC/C=C(\C)CC/C=C(\C)CC/C=C(\C)CC/C=C(\C)CCC=C(C)C)c(O)c1OC` [ubiquinol], in [7], the “calculated pKa1” value is recorded as 5.31 and the “calculated pKa2” value is on record as 10.86.
`CC(C)CC(=O)c1c(O)c(C=O)c(O)c(C=O)c1O` [jensenone] gave a pKa in series [2] of 10.5. The “engagement of K35 in TTR” value in series [8] is recorded as “selectively engaged”. Moreover, the “ligandability of K373 in ABHD12” value in [9] was found to be 76%. The half-maximal inhibitory concentration (IC50) is 32.6 µM in [10]; 45.7 µM in series [11]; 20.9 µM in series [14]; 29.8 µM in series [15]; 21.4 µM in series [16]; over 100 µM in series [17]. In addition, the results for the IC50 in series [18], in series [20] and in [21] were 26.2 µM, 10.8 µM and over 100 µM, respectively. Further, in series [10] (100 μM, 1 h, 37 °C, 17:1 LPS substrate), the “residual ABHD12 LPS hydrolysis activity” value worked out at 23%. Besides, in [12], the “formation of high-molecular-weight ABHD12 aggregates” value is “marked reduction in the monomeric form of ABHD12 and a concomitant increase in high-molecular-weight ABHD12 aggregates”. Moreover, in series [13], the “levels of monoacylglycerophosphoserine LPS(18:0)” value is “significantly elevated levels”. The “levels of stearic acid FA(18:0)” value in series [13] was “concurrent reduction”. Besides, the “effect on IDH2 oxidative activity” value in series [14] (100 μM, 1 h, 37 °C) is on record as “complete functional inhibition”. Further, the “oxidative activity following treatment” value in series [17] (double mutant K299R/K413R-IDH2, 100 μM, 1 h, 20 °C) was “essentially preserved its oxidative activity”. For the same compound, the “effect on reductive activity (2-HG production)” value in series [18] (100 μM, 2 h, 20 °C) was “fully abolished the reductive activity”. Moreover, the IDH2 homodimerization entry in [19] was “unexpected induction of IDH2 homodimerization”. Further, the “inhibitory effect on catalytic activity of PFKM” value in series [20] (100 μM, 2 h, 37 °C, among the meroterpenoids assessed) is listed as “most pronounced inhibitory effects”.
Take `O=Cc1c(O)cc(O)cc1O` [phloroglucinaldehyde]: the “fold increased half-life / diminished rate compared to salicylaldehyde” value in series [1] is 80 fold.
With `CC(C)CC(=O)c1c(O)c(C=O)c2c(c1O)C[C@H]1C[C@H]3C[C@H](C3(C)C)[C@@]1(C)O2` [(−)-euglobal-G2], the “ligandability of K24 in PHB2” value in series [3] came to 61%. Besides, the “ligandability of K128 in STMN1” value in series [4] is recorded as 11%.
`CC(C)CC(=O)c1c(O)c(C=O)c(O)c2c1O[C@@]1(CC2)CC[C@H]2C[C@@H]1C2(C)C` [(−)-euglobal-G4]: the “competitive blockade of azide probe (−)-11 labeling” value in [22] is reported as “blockade of probe (−)-11 labeling for a subset of protein targets in a dose-dependent manner”. For the same compound, the “engagement of K246 in ANXA4” value in series [23] is “exclusively targeted”.
